UBC13 inh: inhibitors of human UBC13 polyubiquitin chain formation | AID 485273 | 0.47% of 330,000 active | inhibition, % at 20 µM | TR-FRET | P61088; in the data active = inhibition above about 45%, passing the limit was not always enough
MEKK2wt PB1 HTS: raises or lowers MEK5 binding to wildtype human MEKK2 PB1 domain. Q9Y2U5. bead flow cytometry, Alexa488-MEK5 binding to MEKK2 WT; actives lie on both sides. binding response (% of control), % at 10 µM. 1.1% of 290,000 active; in the data active = binding response below about 67% or above about 130%
MEKK2mut PB1 HTS: signal of MEK5 binding to mutant human MEKK2 PB1 domain | percent response, % at 10 µM | bead flow cytometry, Alexa488-MEK5 binding to MEKK2 mutant | AID 1530 | 0.35% of 290,000 active; in the data active = percent response above about 24%, passing the limit was not always enough
Apaf-1 inh: human Apaf-1 inhibition | inhibition, % at 20 µM | 0.71% of 330,000 active | AID 489030 | O14727 | reconstituted apoptosome caspase-3 activity, DEVD-Rh110 fluorescence; active = inhibition of at least 40% at 20 µM
Target sequence (O14727 whole entry, looked up): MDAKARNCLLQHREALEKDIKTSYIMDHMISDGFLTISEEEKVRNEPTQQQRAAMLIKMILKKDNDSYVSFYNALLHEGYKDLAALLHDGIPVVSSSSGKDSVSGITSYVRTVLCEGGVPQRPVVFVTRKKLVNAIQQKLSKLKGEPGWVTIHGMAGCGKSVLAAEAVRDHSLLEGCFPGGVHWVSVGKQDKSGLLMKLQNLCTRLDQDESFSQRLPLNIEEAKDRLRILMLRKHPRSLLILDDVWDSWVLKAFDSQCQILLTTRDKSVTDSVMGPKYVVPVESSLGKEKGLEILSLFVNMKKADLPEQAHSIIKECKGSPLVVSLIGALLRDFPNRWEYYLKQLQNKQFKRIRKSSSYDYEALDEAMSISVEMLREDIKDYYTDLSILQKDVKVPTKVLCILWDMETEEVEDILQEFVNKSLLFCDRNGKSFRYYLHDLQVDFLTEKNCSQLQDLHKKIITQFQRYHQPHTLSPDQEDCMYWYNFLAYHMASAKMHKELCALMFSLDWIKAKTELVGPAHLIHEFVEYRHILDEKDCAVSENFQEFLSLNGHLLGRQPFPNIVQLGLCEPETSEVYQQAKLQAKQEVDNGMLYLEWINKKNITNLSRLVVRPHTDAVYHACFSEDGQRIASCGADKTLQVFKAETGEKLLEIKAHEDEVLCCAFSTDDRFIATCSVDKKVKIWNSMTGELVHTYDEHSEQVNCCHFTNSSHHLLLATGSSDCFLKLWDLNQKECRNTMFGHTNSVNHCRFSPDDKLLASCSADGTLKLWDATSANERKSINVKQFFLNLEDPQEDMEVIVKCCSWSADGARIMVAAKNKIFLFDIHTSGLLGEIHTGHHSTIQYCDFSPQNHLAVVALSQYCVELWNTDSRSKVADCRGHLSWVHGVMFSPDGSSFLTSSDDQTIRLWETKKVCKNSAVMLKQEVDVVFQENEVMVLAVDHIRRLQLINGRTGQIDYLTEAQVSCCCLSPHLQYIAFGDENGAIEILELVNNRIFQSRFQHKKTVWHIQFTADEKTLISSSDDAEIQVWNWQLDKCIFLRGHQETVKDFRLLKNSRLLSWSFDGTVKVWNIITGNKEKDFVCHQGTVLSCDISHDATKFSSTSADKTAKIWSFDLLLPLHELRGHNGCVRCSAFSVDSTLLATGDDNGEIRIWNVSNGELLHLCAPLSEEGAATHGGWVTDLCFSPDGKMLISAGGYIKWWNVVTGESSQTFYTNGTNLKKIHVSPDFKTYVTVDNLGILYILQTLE
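System: Apoptosome proteins | Medium: Hepes pH 7.5 with detergent and BSA | Also added: Cytochrome c trigger plus (Z-DEVD)2-Rh110 caspase-3 substrate | Incubation: 30 min compound preincubation, 50 min activation, room temperature | Detection: Rhodamine 110 fluorescence at Ex 480/Em 540 nm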
Pemphigus Ab inh: human desmoglein-3 autoantibody binding inhibition. P32926. DSG3-coupled beads, scFv-anti-DSG3-GFP binding, flow cytometry; stronger effect = lower value. binding (percent of control), % at 10 µM. 0.48% of 310,000 active;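 active = binding more than 3 SD below its plate's average and above zero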;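 also: hits lower antibody fragment binding to DSG3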
MEKK3 PB1 HTS: MEKK3-MEK5 PB1 interaction, increase or decrease | bead-based flow cytometry, Alexa488-MEK5 binding to MEKK3; actives lie on both sides; 0 = blocked by unlabeled MEK5, 100 = vehicle | binding response (% of control), % at 10 µM | 1.4% of 290,000 active | AID 1529;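 active = binding response more than 3 SD above or below the average of its plate-row segment, actives on both sides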;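 also: Alexa488 bead fluorescence after subtracting the streptavidin-only scavenger bead signal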
MEKK2wt confirm: raises or lowers MEK5 binding to wildtype human MEKK2, retest | shares compounds with MEKK3 PB1 HTS | bead flow cytometry, Alexa488-MEK5 binding to MEKK2 WT; actives lie on both sides | binding response (% of control), % at 10 µM | 2.4% of 5,900 active; in the data active = binding response below about 16% or above about 210%; inactive = in between
MEKK2mut confirm: signal of MEK5 binding to mutant human MEKK2, retest; bead flow cytometry, Alexa488-MEK5 binding to MEKK2 mutant; shares compounds with MEKK3 PB1 HTS; 2% of 5,900 active; percent response, % at 10 µM; AID 1893; in the data active = percent response mostly above about 71%, no sharp cut-off; inactive = mostly below about 38%;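 also: higher means compound restores mutant binding toward wildtype level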
MEKK3 confirm: confirmation of inhibitors of MEK5 binding to human MEKK3 | 1.8% of 5,900 active | binding response (% of control), % at 10 µM | shares compounds with MEKK3 PB1 HTS | bead flow cytometry, Alexa488-MEK5 binding to MEKK3; stronger effect = lower value;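 active = binding response below 72% of control, or above a set upper limit, though filed actives all read lower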
Of the large screens only hits and unclear results are named; the others gave an inactive call (follow-up assays come after a bar, where shown); [ ] = another dose, or the depositor's remark. Only some compounds are listed: those with a hit (about 3.2% of all), similar ones and a draw of the others.

Cc1ccsc1/C=C(\C#N)C(=O)NCc1ccco1	MEKK3 PB1 HTS 128.0 (no result: UBC13 inh, Apaf-1 inh) | MEKK2wt confirm inactive | MEKK2mut confirm inactive | MEKK3 confirm inactive
O=C(CCN1C(=O)C2C3C=CC(C4CC34)C2C1=O)Nc1ccc(Cl)cc1O (stereo unspecified)	none
Cc1ccc(NC(=S)Nc2ccc3[nH]c(=O)[nH]c3c2)cc1C	none
CS(=O)(=O)N1CCN(c2ccccc2NC(=O)Cc2ccc(Cl)cc2)CC1	MEKK2wt PB1 HTS 2.0[inhibitor], MEKK3 PB1 HTS 2.0[inhibitor] | MEKK2wt confirm inactive | MEKK2mut confirm inactive | MEKK3 confirm inactive
CCCCN1CC(COC)Oc2cccc(F)c2S1(=O)=O (stereo unspecified)	none (no result: UBC13 inh, MEKK2wt PB1 HTS, MEKK2mut PB1 HTS, Apaf-1 inh, MEKK3 PB1 HTS)
CCCCn1c(N)c(N(CCOC)C(=O)c2cccc(S(=O)(=O)N(C)c3ccc(C)cc3)c2)c(=O)[nH]c1=O	none (no result: MEKK2wt PB1 HTS, MEKK2mut PB1 HTS, MEKK3 PB1 HTS)
Cc1ccc(NC(=O)CSc2ncc(S(=O)(=O)c3ccccc3)c(=O)[nH]2)cc1C	none
CCOC(=O)c1c(NC(=O)c2ccc(N3C(=O)[C@@H]4[C@H](C3=O)[C@H]3C=C[C@@H]4C3)cc2)sc2c1CCCC2	MEKK3 PB1 HTS 145 | MEKK2wt confirm inactive | MEKK2mut confirm inactive | MEKK3 confirm inactive
CCOC(=O)c1c(C)[nH]c(=S)c(C#N)c1-c1ccc(OC)cc1	UBC13 inh inconclusive, MEKK3 PB1 HTS 122 | MEKK2wt confirm inactive | MEKK2mut confirm inactive | MEKK3 confirm inactive
Cc1ccc(NC(=O)COc2ccccc2CNC(C)(C)CC(C)(C)C)cc1	MEKK2wt PB1 HTS 141 | MEKK2wt confirm inactive | MEKK2mut confirm inactive | MEKK3 confirm inactive
O=[N+]([O-])c1ccc(/C=N/Nc2nc(N3CCCCCC3)nc(N3CCCCCC3)n2)o1	none (no result: Pemphigus Ab inh)
CC(=O)Nc1ccc(Cl)c(-c2nc3ncccc3o2)c1	none
COCCNC(=O)C(=O)NCC1OCCN1S(=O)(=O)c1ccc2c(c1)OCCO2 (stereo unspecified)	MEKK3 PB1 HTS 129 | MEKK2wt confirm inactive | MEKK2mut confirm inactive | MEKK3 confirm inactive
C=CCn1c(=O)c2c3c(sc2n2c(Nc4ccccc4)nnc12)CCCC3	MEKK2wt PB1 HTS 13[inhibitor], MEKK3 PB1 HTS 10[inhibitor] (no result: Pemphigus Ab inh) | MEKK2wt confirm inactive | MEKK2mut confirm inactive | MEKK3 confirm inactive
COc1cc(C(C)n2nnc3ccccc32)ccc1O (stereo unspecified)	none (no result: UBC13 inh, MEKK2wt PB1 HTS, MEKK2mut PB1 HTS, Apaf-1 inh, MEKK3 PB1 HTS)
C[C@H](CO)N1C[C@H](C)[C@@H](CN(C)S(=O)(=O)c2cn(C)cn2)Oc2ccc(NC(=O)Cn3cnnn3)cc2C1=O	none (no result: MEKK2wt PB1 HTS, MEKK2mut PB1 HTS, MEKK3 PB1 HTS)
O=C(Nc1cccc(S(=O)(=O)N2CCCCCC2)c1)c1ccc2c(c1)OCO2	MEKK3 PB1 HTS 140.0 | MEKK2wt confirm inactive | MEKK2mut confirm inactive | MEKK3 confirm inactive
CC1=C(C(=O)Nc2ccccc2)C(c2ccc(C)o2)n2c(s/c(=C/c3ccccc3)c2=O)=N1 (stereo unspecified)	MEKK3 PB1 HTS 82.0[inhibitor] | MEKK2wt confirm inactive | MEKK2mut confirm inactive | MEKK3 confirm inactive
Cc1ccc(Oc2nc(-c3ccccc3)ncc2S(C)(=O)=O)cc1	MEKK2wt PB1 HTS 1.0[inhibitor], MEKK3 PB1 HTS 1.0[inhibitor] | MEKK2wt confirm inactive | MEKK2mut confirm inactive | MEKK3 confirm inactive
O=C(/C=C/c1ccc(F)cc1)NCCCN1CCN(CCCNC(=O)/C=C/c2ccc(F)cc2)CC1	MEKK2wt PB1 HTS 146.0 | MEKK2wt confirm inactive | MEKK2mut confirm inactive | MEKK3 confirm inactive
CC(C)(C)NC(=O)NC(=O)CN1CCN(Cc2ccccc2)CC1	none
Cc1ccc(C)c(N2CCN(C(=O)c3cc(S(=O)(=O)N4CCCC4)cn3C)CC2)c1	MEKK2wt PB1 HTS 0.0[inhibitor], MEKK3 PB1 HTS 2.0[inhibitor] | MEKK2wt confirm inactive | MEKK2mut confirm inactive | MEKK3 confirm inactive
CCOc1ccccc1CN1CCNC(=O)C1CC(=O)NC1CCCCCCC1 (stereo unspecified)	none
O=C(Nc1ccc(S(=O)(=O)N2CCOCC2)cc1)C1CCCCC1	none
COc1ccc(C(=O)Nc2nnc(SCC(=O)NC3CC3)s2)cc1	none
CCOC(=O)C(=O)N1CCN(c2ccccc2OC)CC1	MEKK3 PB1 HTS 71.0[inhibitor] | MEKK2wt confirm inactive | MEKK2mut confirm inactive | MEKK3 confirm inactive
O=C(Nc1cccc([N+](=O)[O-])c1)c1ccncc1	MEKK3 PB1 HTS 141 | MEKK2wt confirm inactive | MEKK2mut confirm inactive | MEKK3 confirm inactive
CC(CNC(=O)CC(C)(C)C)NC(=O)CC(C)(C)C (stereo unspecified)	MEKK3 PB1 HTS 123 | MEKK2wt confirm inactive | MEKK2mut confirm inactive | MEKK3 confirm inactive
COc1ccc(NC(=O)COC(=O)c2ccccc2SCC(=O)N2CCCC2)cc1	none (no result: MEKK2wt PB1 HTS, MEKK2mut PB1 HTS, MEKK3 PB1 HTS)
COC(=O)[C@H](Cc1c[nH]c2ccccc12)NC(=O)NCc1ccc(OC)c(OC)c1	none
O=C(NC1CCS(=O)(=O)C1)/C(=C\c1ccccc1)NC(=O)c1ccccc1 (stereo unspecified)	MEKK3 PB1 HTS 147.0 | MEKK2wt confirm inactive | MEKK2mut confirm inactive | MEKK3 confirm inactive
Cc1[nH]c2ccccc2c1C(Nc1nccs1)c1ccncc1 (stereo unspecified)	MEKK3 PB1 HTS 138 | MEKK2wt confirm inactive | MEKK2mut confirm inactive | MEKK3 confirm inactive
N#CC(C#N)=Cc1cc2ccccc2nc1N1CCOCC1	MEKK3 PB1 HTS 135 | MEKK2wt confirm inactive | MEKK2mut confirm inactive | MEKK3 confirm inactive
COc1ccc(-n2c(CCC(=O)O)ccc2-c2ccc(F)cc2)c(OC)c1	none
CS(=O)(=O)N1CCN(c2ccccc2NC(=O)Cc2ccccc2)CC1	none
OCC1OC2C(NC(=S)N2c2ccccc2)C(O)C1O (stereo unspecified)	none (no result: UBC13 inh, MEKK2wt PB1 HTS, MEKK2mut PB1 HTS, Apaf-1 inh, MEKK3 PB1 HTS)
CCOC(=O)c1c(NC(=O)C2CCCN(S(=O)(=O)c3ccc(C)cc3)C2)sc2c1CCCC2 (stereo unspecified)	MEKK3 PB1 HTS 141 | MEKK2wt confirm inactive | MEKK2mut confirm inactive | MEKK3 confirm inactive
CC1(C)CC(NC(=O)c2ccc(Br)o2)CC(C)(C)N1	none
CCc1ccc(C(=O)C(C)OC(=O)c2nn(C)c(=O)c3ccccc23)cc1 (stereo unspecified)	none (no result: MEKK2wt PB1 HTS, MEKK2mut PB1 HTS, MEKK3 PB1 HTS)
O=C(Nc1ccccc1N1CCOCC1)C1CCCO1 (stereo unspecified)	none (no result: MEKK2wt PB1 HTS, MEKK2mut PB1 HTS, MEKK3 PB1 HTS)
O=C(NN=C(c1ccccc1)c1ccccc1)C(CCl)C1CCCCC1 (stereo unspecified)	none (no result: MEKK2wt PB1 HTS, MEKK2mut PB1 HTS, MEKK3 PB1 HTS)
CSCC[C@H](NC(=O)Cc1c(C)c2c(cc(C)c3c(C)coc32)oc1=O)C(=O)O	none
CCc1nc2ccc(C(=O)NCCCN3CCN(c4ccccc4F)CC3)cc2nc1CC	MEKK2wt PB1 HTS 137 | MEKK2wt confirm inactive | MEKK2mut confirm inactive | MEKK3 confirm inactive

From PubChem
